The labels stand for the following.
B1: tRNA (parent)
chain: GUUCCGUUGGCGUAAUGGUAACGCGUCUCCCUCCUAAGGAGAAGACUGCGGGUUCGAGUCCCGUACGGAACG

This sample holds only a part of the variants without activity. Bounds are passed on as bounds.

In this series the parent is B1. Description: yeast fitness relative to wild type (ratio to wild type); higher = fitter; tRNA-Arg(CCU), competitive growth, 37 C, YPD. An outline of the steps: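 Variants of the tRNA-Arg(CCU) gene, chemically synthesised with a 3% per-site mutation rate at 69 sites, were placed at the native genomic locus in Saccharomyces cerevisiae. The pooled strains were competed in YPD at 37°C for 24 hours in six parallel replicates. Gene amplicons from the start population and from each end population were read by 100-nucleotide paired-end sequencing. Darwinian fitness relative to wild type came from changes in genotype frequencies; genotypes needed ≥ 100 starting reads, and estimates < 0.5 were set to 0.5.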
For the variant U8C G41A A65G, the yeast fitness was found to be 0.63. As to U8A U13A, the yeast fitness turned out to be 0.606. As for G9A C27A A42C C49G G51C A65C, the yeast fitness is at most 0.5.

For U8A G10U C22U A37G, the yeast fitness was 0.511.

Regarding U8C A37G, the yeast fitness is 0.657. As for U8G A20G A37G A43G A70U, the yeast fitness is at most 0.5. Under G9A A15U C33G G39A C62A stands at most 0.5. Under G9A A14U A21U A69C stands 0.755; under U8C A37G G50A A69U, at most 0.5; under G9A C11U C61A, 0.56. Consider G9A C24U A40U G68C, for which the yeast fitness is at most 0.5. U8G G50C: the yeast fitness is at most 0.5.

As to U8C G9C A21C C24G G38A, the yeast fitness stood at 0.74.

As for U8C C61A, the yeast fitness is 0.763. Consider U8C C61U, for which the yeast fitness was 0.942. Consider U8A C61A, for which the yeast fitness amounted to 0.753.

With U8G A14U G50A A57U A70G, the yeast fitness was at most 0.5.

As for U8C C34U, the yeast fitness was found to be 0.728.

Regarding U8A C31G C34U C55U G58A C61U, the yeast fitness is at most 0.5. Under G9A A21G C62U G63C A70C stands 0.52; under G9A C11U C29U A65U, at most 0.5; under G9A C27G C34U, at most 0.5. For U8A C34U C55G, the yeast fitness is at most 0.5. Regarding U8G U16C A21U C22A U28G, the yeast fitness was at most 0.5. For the variant U8C U32C, the yeast fitness came out at 0.81. With U8C U13G C22U C49U A65U, the yeast fitness was at most 0.5. With G9A C11U C66U, the yeast fitness was found to be 0.779. The figure for U8A C22G is 0.7. Turning to U8A C31G A42G G52C, the yeast fitness is at most 0.5.

Regarding U8A G12A C33U A65U, the yeast fitness was 0.562.

On to U8C G41C, for which the yeast fitness was 0.88. Under U8G A20G stands 0.544; under U8A U54A C55U G68A A69U, 0.507; under U8C C11A U54C, at most 0.5. On to U8C G10C G23C C29G G51A, for which the yeast fitness was 0.72.

For U8C C55U, the yeast fitness came to 0.754. The figure for U8C C55G is 0.671. For the variant U8C C11U C24G A45C, the yeast fitness came out at 0.629.

On to U8C G17C U26C C34A A45C G48A, for which the yeast fitness was at most 0.5. The figure for G9A A15U C31G U53A C55U A57C C60G G67C is at most 0.5; for U8C C31U A45C U47C it is at most 0.5; for U8G G56A it is 0.568.

In the case of U8C G39C G68A, the yeast fitness was at most 0.5. The figure for U8A G10C C29A A40U C55G is 0.533; for U8G C24G G41A A65G it is at most 0.5; for U8A C34G A65U C66A it is at most 0.5. Take U8A C22G C46G C66U: the yeast fitness was found to be 0.567. Under U8G U26A C66U G67C stands 0.847; under U8C G12A A65G, 0.615; under U8A U19A G50C, at most 0.5. On to U8G G10C, for which the yeast fitness is at most 0.5. Under U8A G9C U54A stands at most 0.5; under U8A G10C C11U C24U A42C U47C G68C, at most 0.5. Under U8A U28A C31G G44A G51C A65G stands at most 0.5; under U8C G10A G67C, 0.592; under U8A C24G A40G C49U G56C, at most 0.5. The figure for U8C G9A A42G G58U is at most 0.5; for U8C C30G C31G it is 0.58. U8C A21U C34A A40C G67A: the yeast fitness is at most 0.5. Turning to U8C A15U G25A C34G G58C, the yeast fitness was at most 0.5.

On to U8A C34U G67A A69G, for which the yeast fitness was found to be 0.568. Under U8G C34U A40G C46A stands at most 0.5; under U8C C31G A42G, 0.624.

As for G9A C11A A40U G48C C55U C61G, the yeast fitness is at most 0.5. With U8C C22U G23C C33G C49U, the yeast fitness is at most 0.5. As for U8A C27A G68C, the yeast fitness is at most 0.5. Regarding U8A C30G G56C A57G G68A A69C, the yeast fitness was at most 0.5. In the case of G9A A14G C60U C62U, the yeast fitness was at most 0.5. As to U8C A40G A43C, the yeast fitness came to 0.732. The figure for U8C C31U C46A C49A is at most 0.5. Take G9A C11A U35C G50C: the yeast fitness is at most 0.5. The figure for U8C A14C C55U C61G C62G is at most 0.5; for G9A C22A C33G U35A C55U it is at most 0.5; for U8A G12A A14C C31A G41C C49A G56A it is 0.563. The figure for U8G G25A A70C is 0.544; for G9A C22G A36U it is 0.666; for G9A A40G U64C it is 0.722. Consider U8C C22G C60A, for which the yeast fitness was 0.609.

On to U8A G44A G67C, for which the yeast fitness is at most 0.5. The figure for U8A G18A C30A U32A U35G C66U A69U is at most 0.5; for U8C U47A it is 0.937; for G9A C27G C31U C46G G51C G52A it is at most 0.5. Under U8C C24U A65C stands 0.59; under U8C U16A A21G, at most 0.5. For U8G G51A A65U, the yeast fitness is at most 0.5. U8C U26G C30U A40G: the yeast fitness is at most 0.5. The figure for U8C G50A A70U is 0.736; for U8A C24U C31G it is at most 0.5; for U8C U26A C27A it is at most 0.5.

Consider G9A C22G U28A C31G C55A G68C, for which the yeast fitness is at most 0.5. As for U8C A14C G18A C31U, the yeast fitness was at most 0.5.

Turning to U8A C22U A43G C66A, the yeast fitness is at most 0.5. Turning to U8C C27G A42G C60U U64A C66A G68A A69G, the yeast fitness is 0.543.

For G9A A65G C66U, the yeast fitness came to 0.815.

Take U8G C49U: the yeast fitness is 0.668. Take G9A C27G A40G G52A: the yeast fitness was at most 0.5. Take G9A A65U: the yeast fitness turned out to be 0.93. Turning to U8C G25C C31U A69C, the yeast fitness is at most 0.5. U8C A40U A69U: the yeast fitness came to 0.75. Under G9A C11U C27U A36G stands at most 0.5. As to U8A C22U G38C C49G, the yeast fitness stood at 0.602. Consider U8A G18A C30A U32A U35A G67A, for which the yeast fitness was at most 0.5. The figure for U8C G9A C22G U32G G51C U64A C66U A69C is at most 0.5; for U8C C55U G58A it is at most 0.5. The figure for U8C C29A U54A is at most 0.5. In the case of G9A A42U U59A G67C, the yeast fitness was at most 0.5. For U8C C29G C30U C46U G48A, the yeast fitness was at most 0.5.

As for U8A G10A A69U, the yeast fitness is 0.542. The figure for U8A U53A is at most 0.5; for U8C C22U U32C C46G U53G G68C it is at most 0.5. Under U8C A15G stands 0.969; under U8G G23C, at most 0.5; under U8A C30U, 0.665. The figure for U8A C30G is at most 0.5; for U8C G17A C46A A65G it is at most 0.5.

Take U8G C29G A40U C61U A69C: the yeast fitness amounted to 0.648.

Turning to U8C C46U G51C, the yeast fitness was at most 0.5. With U8G C30A G50C C62U G67U, the yeast fitness is at most 0.5.

As to G9A A14C C22G U54C C66U, the yeast fitness is at most 0.5. The figure for U8A G23A C30G U59A A70C is at most 0.5; for U8A G9C G38A A40C U59C it is 0.638; for U8C C27A U47A G56C A69C it is at most 0.5.

As for G9A A36U G39A G67A, the yeast fitness was at most 0.5. For the variant G9A C11A A14C U16A C31A C62U, the yeast fitness was at most 0.5. The figure for U8C C31G G51A G68C is at most 0.5; for U8A G18A U32A G58A it is at most 0.5; for U8C U16A A21C C24G A37U C55U it is at most 0.5. With U8G G10A C11G U19G A40G C55U C60U, the yeast fitness worked out at 0.511.

For U8G C27A, the yeast fitness was determined as 0.564. The figure for U8C G12C C55U A70C is 0.542; for U8C C27G C29A it is at most 0.5; for U8A G18A G25A C33U G51A G56A it is 0.614. Consider U8A U16G C30U C33G A37C A43G, for which the yeast fitness is at most 0.5. The figure for U8A G18C C24A U32C A70U is at most 0.5. The figure for U8C C49G C62A is at most 0.5.

U8A G17A C62G: the yeast fitness is at most 0.5.

Regarding U8A G39C A57G A65G, the yeast fitness is at most 0.5. Consider U8A U13A G48C, for which the yeast fitness came out at 0.516.

With G9A A36G G50C U64C, the yeast fitness is 0.645. As for U8C A70G, the yeast fitness is 0.971. On to G9A C24G A40C, for which the yeast fitness was at most 0.5.

Regarding U8C G12C C61A G67A, the yeast fitness is at most 0.5. U8C G9A A20C A70U: the yeast fitness is at most 0.5.

In the case of U8G G67U, the yeast fitness stood at 0.583. Under U8G C30U C31G C66G stands at most 0.5; under G9A C24G C34G C55A A65G, at most 0.5. Under G9A A43C stands 1.07.

In the case of G9A A43U, the yeast fitness was found to be 1.08.

U8G G17A A20C C22G C29G C34G A70G: the yeast fitness was at most 0.5. For the variant U8C G48A C55A G58C, the yeast fitness is at most 0.5.

With U8C G25C G38C C49U A57U C66A, the yeast fitness is at most 0.5. Turning to U8A C49G A57C, the yeast fitness was at most 0.5.

For the variant U8C A43C C66G, the yeast fitness is at most 0.5. Under U8G A57C stands at most 0.5; under G9A C11G C22U A40G A42G, at most 0.5; under U8C A36U G50C, at most 0.5. The figure for U8A G18C C24A U32C G52C G56A is at most 0.5; for U8C C11U C22G C55G G63C it is at most 0.5; for U8C G9A U13A A15G A37U it is 0.549.

As for G9A A57G, the yeast fitness stood at 0.933. Regarding U8G A69U, the yeast fitness amounted to 0.575. For G9A C27G U35A, the yeast fitness was at most 0.5.

For the variant G9A A42C C66U, the yeast fitness was 0.543. The figure for G9A C29G G63A is 0.525. Under U8C C30U U47A G67C stands at most 0.5; under G9A C29U U59A, 0.561.

For U8C C22A C33G G39C C46U C66U, the yeast fitness was determined as 0.536.

For the origin of these results see the RNAGym collection of RNA variant scans (doi:10.1126/science.aae0568).
